Ecoli rRNA inh: reduced GFP signal of wild-type E. coli, primary screen, bacterial rRNA inhibitor project, GFP/RFP fluorescence, OD600, single point | AID 720706, 2013 | E. coli WT GFP vs humanized-ribosome RFP mutants, 24 h; stronger effect = lower value; DMSO median 0, no signal -100 | hit rate 1.6% among 350,000 | GFP signal change (wild-type ribosome), % (no concentration beside the values);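 active = significant combined selectivity score with lowered wild-type GFP, culture density cut under 30%, mutant RFP and density less affected; inactive = any of these conditions unmet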
MLL AF4-AF9 inh: inhibitors of AF4 peptide binding to AF9, primary screen, biochemical, AlphaScreen, biotin-AF4 peptide, FLAG-AF9, single point; Protein AF-9 (Homo sapiens), P42568; inhibition, % at 10 µM; hit rate 0.47% among 350,000;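 active = every replicate reaching a set inhibition limit, whatever the replicate mean, cut at about 25% in these data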;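 note: 0% = plate neutral control median and 100% = total signal loss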
INS-1E GSIS act: GLuc luminescence reporter in INS-1E cells, primary screen for activators of glucose-dependent secretion of insulin; activation, % at 16.6 µM; INS-1E GLuc reporter insulin secretion, 2-3 h; hit rate 0.61% among 370,000;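 active = lowest replicate activation of at least 40%, so every replicate reaches that level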;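 note: 0% = median of neutral control wells and 100% = median of IBMX positive control wells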
RAD54 inh: inhibitors of human RAD54 branch migration, primary screen, biochemical, fluorescence, single point; DNA repair and recombination protein RAD54-like (Homo sapiens), Q92698; RAD54 Holliday junction branch migration, FAM/BHQ fluorescence; inhibition, % at 10.4 µM; hit rate 0.14% among 360,000; AID 602329, 2012;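 active = mean normalized replicate activity at least 40 and at least half of replicates scoring 40 or more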;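 note: 0% = median of neutral control wells and 100% = median of positive control wells; inhibitors cause a drop in the FAM fluorescence signal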
Target sequence (Q92698 whole entry, looked up): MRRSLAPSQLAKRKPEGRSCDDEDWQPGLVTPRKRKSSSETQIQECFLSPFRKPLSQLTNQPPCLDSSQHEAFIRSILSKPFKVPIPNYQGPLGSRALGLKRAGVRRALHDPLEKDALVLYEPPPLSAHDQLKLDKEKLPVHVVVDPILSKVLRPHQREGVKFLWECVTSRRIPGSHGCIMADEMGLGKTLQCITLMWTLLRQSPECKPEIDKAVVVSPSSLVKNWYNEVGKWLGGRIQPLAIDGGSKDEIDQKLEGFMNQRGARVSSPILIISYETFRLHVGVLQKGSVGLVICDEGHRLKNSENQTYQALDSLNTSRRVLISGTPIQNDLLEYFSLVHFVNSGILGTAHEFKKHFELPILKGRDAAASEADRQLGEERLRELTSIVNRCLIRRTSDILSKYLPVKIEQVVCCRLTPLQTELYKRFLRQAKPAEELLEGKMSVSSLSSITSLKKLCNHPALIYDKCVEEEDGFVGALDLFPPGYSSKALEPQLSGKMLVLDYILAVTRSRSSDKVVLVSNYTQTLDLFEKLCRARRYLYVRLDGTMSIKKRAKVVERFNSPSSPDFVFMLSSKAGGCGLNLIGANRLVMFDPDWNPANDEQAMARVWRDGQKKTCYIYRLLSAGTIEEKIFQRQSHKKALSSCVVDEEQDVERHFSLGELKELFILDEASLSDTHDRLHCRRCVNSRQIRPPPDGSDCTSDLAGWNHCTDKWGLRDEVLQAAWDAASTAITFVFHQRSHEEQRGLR
E-selectin induc: E-selectin induction in HUVECs, primary screen, imaging, HUVEC, immunofluorescence imaging, single point. P16581. normalized: neutral wells 0, TNF-alpha wells 100. activation, % at 7.58 µM. hit rate 0.37% among 260,000. AID 686992, 2013;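 active = mean E-selectin-positive cell signal at least 10% of the positive control, reached in at least 60% of replicates, without over 20% cell loss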
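Test system: HUVEC | Signal: Immunofluorescence imaging | Read-out: Percent E-selectin-positive cells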
RAD52 anneal inh: RAD52 DNA annealing inhibitors, primary screen, biochemical, FRET, single point, set 2. hit rate 0.46% among 360,000. AID 651710, 2012. DNA repair protein RAD52 homolog (Homo sapiens), P43351. recombinant RAD52 DNA annealing, FRET fluorescence. inhibition, % at 18.7 µM;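 active = every replicate showing at least 50% inhibition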
* hit, by the source's call; ? = inconclusive; . = no result shown; ! = not active in a repeat. An excerpt weighted towards active compounds, which were near 2.6% of everything screened.

SMILES	Ecoli rRNA inh	MLL AF4-AF9 inh	INS-1E GSIS act	RAD54 inh	E-selectin induc	RAD52 anneal inh
CCC(=O)Nc1ccc2c(c1)C(=O)N(C)C[C@@H](OC)[C@H](C)CN(Cc1ccccc1F)[C@@H](C)CO2	-7.1	30.3*	-23.0	-3.6	-0.4	-17.4
CCC(C)NCCOCCOc1ccc(Cl)c2ccccc12 (centres undefined)	-53.1*	-12.8	-13.6	27.1	2.5	29.5
COc1cc2c(cc1OC)CN(C(=O)[C@@H]1[C@H]3C(=O)O[C@H](c4ccccc4)[C@H](c4ccccc4)N3[C@H](c3ccc(OCCO)cc3)[C@@]13C(=O)Nc1ccc(C#CCNC(N)=O)cc13)CC2	.	-2.1	.	-13.3	.	-95.4
C[C@@H]1CN([C@@H](C)CO)C(=O)Cc2cc(NC(=O)CCN3CCOCC3)ccc2O[C@H]1CN(C)CC1CCCCC1	2.9	8.4	11.2	5.4	3.1	-4.6
COc1ccc(N2CCN(C(=O)CN3CCN(c4nc(-c5ccc(F)cc5)cs4)CC3)CC2)cc1	.	27.0*	.	-0.1	0.0	-7.1
Cc1ccc(S(=O)(=O)N(C)C[C@@H]2Oc3ccc(NC(=O)Cn4cnnn4)cc3C(=O)N([C@H](C)CO)C[C@@H]2C)cc1	0.3	0.9	-15.9	6.7	0.1	-1.2
COc1cccc(C#Cc2cnc3c(c2)C(=O)N([C@H](C)CO)C[C@H](C)[C@H](CN(C)C(=O)C2CCC2)O3)c1	2.2	-0.9	-0.1	-6.3	6.4	-4.4
COc1ccc(S(=O)(=O)N[C@@H]2C=C[C@@H](CC(=O)NCCc3ccncc3)O[C@@H]2CO)cc1	-1.0	1.0	-1.9	-2.6	-0.5	-4.3
CC1(C(=O)OCC(=O)Nc2nc(-c3ccc(F)c(F)c3)cs2)CC1(Cl)Cl (centres undefined)	-27.5*	-1.3	-42.0	9.0	5.9	-11.3
Cc1cccc(N(C(=O)Nc2ccc(Cl)cc2)C2=NCC(C)S2)n1 (centres undefined)	-28.7*	-2.8	9.7	-0.7	1.2	-8.6
Cc1nc(-c2ccc(NC(=O)c3ccccc3Br)cc2)cs1	.	.	-3.5	.	4.7	.
Cc1cc2nc(-c3ccccc3)cc(=O)n2[nH]1	-9.3	49.5*	13.3	11.2	0.8	-5.3
COC(=O)c1ccc(COc2ccc(Cl)cc2)o1	-7.2	1.3	8.7	2.3	.	-6.7
C[C@@H]1CN([C@@H](C)CO)C(=O)c2cc(NC(=O)Cc3ccccc3)ccc2O[C@@H](C)CCCCO[C@@H]1CN(C)C(=O)c1ccncc1	0.2	-2.2	0.2	.	.	-5.7
COc1ccccc1C#Cc1ccc2c(c1)O[C@@H](CN(C)C)[C@H](C)CN([C@@H](C)CO)S2(=O)=O	-5.1	8.3	-4.2	-4.4	0.0	17.5
O=C(NC(=S)Nc1ccc(S(=O)(=O)Nc2nccs2)cc1)c1ccccc1F	-21.6*	-2.9	37.5	.	-0.1	-33.2
CCCNC(=O)N[C@@H]1CC[C@H](CCn2cc(C3CCCCC3)nn2)O[C@H]1CO	2.8	-12.5	9.3	-32.0	0.1	-15.2
COc1ccc(CC(=O)O/N=C(\N)c2ccc(OC)cc2)cc1	-18.9*	-3.7	-14.2	-11.4	.	-3.8
CC(C(=O)Nc1ccc2[nH]c(=O)[nH]c2c1)N1CCN(Cc2ccc3c(c2)OCO3)CC1 (centres undefined)	7.5	-0.9	60.4*	2.9	.	-3.5
CCN(CC)c1ccc(C(=S)NC2CCCCC2)cc1	-20.6*	9.2	-10.6	4.6	0.8	-12.5
CCOC(CNC(=O)c1cc2c(=O)n(CC)c3ccccc3c2s1)OCC	5.4	0.1	13.4	0.1	-0.1	-19.3
Cc1ccc(Oc2c(CO)c(-c3ccccc3)nn2C)cc1	-23.5*	-1.7	8.1	.	-3.1	-10.9
Cc1c(O)cnc2nn(-c3ccccc3)c(=N)n12	4.9	4.4	41.7*	.	-0.2	-11.9
O=C(Nc1ccccc1F)N[C@H]1CC[C@@H](CCNS(=O)(=O)c2ccc(Cl)cc2)O[C@H]1CO	-3.0	2.4	-7.9	-3.2	0.3	3.9
CN(C)CC#Cc1ccc([C@@H]2[C@@H](CO)N3CCCCN(C(=O)CN(C)C)C[C@H]23)cc1	8.3	6.9	12.1	-1.1	1.0	60.9*
SMILES	Ecoli rRNA inh	MLL AF4-AF9 inh	INS-1E GSIS act	RAD54 inh	E-selectin induc	RAD52 anneal inh
CCn1nc(NC(=O)c2ccco2)c2cc3ccccc3nc21	.	.	44.2*	19.1	.	.
Cc1onc(-c2ccccc2)c1C(=O)NC(C)c1ccccc1 (centres undefined)	4.9	0.2	9.4	.	-0.1	-24.4
CCOC(=O)/C(=N\Nc1ccccc1)S(=O)(=O)c1ccccc1	8.5	3.4	16.0	2.1	.	-10.2
Cc1cn2c(N)c(C=C3C=C(Cl)C(=O)C(Cl)=C3)c(=O)nc2s1	17.9	0.7	-23.9	.	141.9*	-211.4
COC(C)(C)c1cc(C(C)(C)C)nc(N)n1	.	.	48.1*	2.8	.	.
COc1ccc(CC(=O)O/N=C(\N)Cc2ccc(OC)cc2)cc1	.	.	.	-6.0	.	.
COc1ccc([C@H]2C/C=C\C[C@H](c3ccccc3)NC(=O)CCC(=O)N2)c(OC)c1	3.6	.	-2.1	.	.	.
COc1ccc(/C=N/n2c(-c3n[nH]c4c3CCC4)n[nH]c2=S)cc1OC	.	.	44.7*	.	.	.
CN(/N=C/Cc1nnnn1-c1ccc(Cl)cc1)c1ccccc1	-21.6*	.	-6.8	.	.	-4.0
COc1cc(/C=N/n2c(-c3n[nH]c4c3CCC4)n[nH]c2=S)ccc1O	-1.7	-3.3	36.8	.	0.7	-17.7
NC(=O)C1CCN(c2nc(-c3ccccc3N)cs2)CC1	.	.	29.4	-11.3	0.6	.
COc1ccccc1N1CCN(/N=C/c2cc([N+](=O)[O-])ccc2Cl)CC1	11.7	?	0.5	.	.	-3.9
Oc1ccc(Br)cc1CNc1ccccn1	-15.8*	-0.8	-9.6	.	.	2.1
Nc1ccc(-c2nc3ccc(N)cc3[nH]2)cc1	-15.5	11.1	-3.9	.	-0.1	-3.9
COc1ccccc1N(CC(=O)NCCSc1ccccc1)S(=O)(=O)c1ccccc1	-30.9*	-1.3	-19.7	3.2	.	-11.3

High-throughput results from PubChem BioAssay.
